Consider 3 compounds from PMC10519257 (Journal of Enzyme Inhibition and Medicinal Chemistry, 2023).

A short description of series [1]: Serum stability. The format is in vitro ADME, human. An outline of the steps:
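Test compound in water (1 mg/mL stock) diluted to 0.1 mg/mL in phosphate buffer pH 7.2, then added to serum from one 40th-week pregnant donor (oxytocinase-rich) and incubated at 37 °C with a reference peptide as internal standard. Aliquots at 1, 3, 5, 20, 24, 48 h were quenched in H2O/CH3CN (1:1) with 0.1% TFA, held 5 min at 0 °C and centrifuged.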

Series [2] can be described thus: Stability in phosphate buffer pH 7.2. Type of series: physicochemical. An outline of the steps: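 Peptides were incubated at 37 °C in phosphate buffer at pH 7.2 without serum. Remaining peptide was sampled at 1, 3, 5, 20, 24 and 48 h and measured by RP-HPLC-MS.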
Series [3] deals with rat mammary gland. The note with it: cited from earlier work.
In series [4] the test system is isolated uterus. The note with it: rat isolated uterus; cited from earlier work.

Ends that are not written are not given here.

As usually defined, the half-life is the time in which the quantity being followed falls by half. The low end stands for fast loss, the high end for slow loss. `CC[C@H](C)[C@@H]1NC(=O)[C@H](Cc2ccc(O)cc2)NC(=O)[C@@H](N)CSSC[C@@H](C(=O)N2CCC[C@H]2C(=O)N[C@@H](CC(C)C)C(=O)NCC(N)=O)NC(=O)[C@H](CC(N)=O)NC(=O)[C@H](CCC(N)=O)NC1=O` [OT, Oxytocin]: the half-life in series [1] (human, serum) is 16 h; in series [2], 24 h. Also, in series [1] (woman serum at 40th week of pregnancy, 37 °C), the “time after which not detectable by analytical RP-HPLC” value is 48 h.
Consider “(1,6-di-serine)-oxytocin (SYIQNSPLG; ends and bridges not checked; UniProt P01178 20-28, looked up, variant C1S C6S) [[Ser(1,6)]OT]”, for which the contractile activity result in series [3] and in series [4] was “devoid of any contractile activity” throughout.
“(1,6-di-alanine)-oxytocin (AYIQNAPLG; ends and bridges not checked; UniProt P01178 20-28, looked up, variant C1A C6A) [[Ala(1,6)]OT]”: the contractile activity entry in series [3] and in series [4] was “devoid of any contractile activity” each time.
